From ChEMBL document CHEMBL3769305, “Glucose-functionalized amino-OPEs as biocompatible photosensitizers in PDT” (Eur J Med Chem, 2016)
Activity calls are given as the source filed them. The calls are words filed in the database; no cut-off is given here.

Assays:
[1] = tested on: HeLa; experiment: Drug uptake in human HeLa cells at 1 uM after 6 hrs by fluorescence microscopy; assay type: ADME, cell-based
Summary of the method: (§1)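 Cells on glass coverslips at 60–70% confluence were exposed to 1×10^-6 M compound in medium with 1% FBS (DMSO <0.5%) for 6 h at 37 °C. After two PBS washes they were imaged live under UV excitation (365 nm), with blue excitation (460–490 nm) also used. Untreated cells served as autofluorescence controls.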

[2] = Drug uptake in human Hep2 cells at 1 uM after 6 hrs by fluorescence microscopy; assay type: ADME, cell-based; conditions: hep-2, 6 h; summary of the method: as §1
[3] = Drug uptake in endoplasmic reticulum of human HaCaT cells at 1 uM after 6 hrs by ER-tracker dye-based fluorescence microscopy; assay type: ADME, cell-based
Summary of the method: (§2)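 Cells grown on glass coverslips were incubated with 1×10^-6 M photosensitizer for 6 h at 37 °C, washed twice in PBS and imaged live by fluorescence microscopy. Organelle probes (ER-Tracker, ex 374/em 430 nm; NBD-Golgi, ex 466/em 536 nm) were applied for 30 min at the supplier's concentrations, and their patterns were compared with the compound signal.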

[4] = Drug uptake in endoplasmic reticulum of human HeLa cells at 1 uM after 6 hrs by ER-tracker dye-based fluorescence microscopy; assay type: ADME, cell-based; summary of the method: as §2
[5] = Drug uptake in endoplasmic reticulum of human Hep2 cells at 1 uM after 6 hrs by ER-tracker dye-based fluorescence microscopy; assay type: ADME, cell-based; conditions: hep-2, 6 h; summary of the method: as §2
[6] = Drug uptake in golgi apparatus of human HeLa cells at 1 uM after 6 hrs by NBD dye-based fluorescence microscopy; assay type: ADME, cell-based; summary of the method: as §2
[7] = Dark toxicity against human HeLa cells assessed as cell survival at 3 uM incubated for 6 hrs measured after 24 hrs by MTT assay; assay type: cell-based; conditions: read-out: Survival
Summary of the method: (§3)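 Cells (HaCaT and HeLa in DMEM, HEp-2 in RPMI, each with 10% FBS, at 37 °C and 5% CO2) were treated at 60–70% confluence. The compound was added from a 10^-3 M DMSO stock in medium with 1% FBS (final DMSO <0.5%) at 3·10^-6 to 2.5·10^-5 M and kept in the dark (6 h per table footnote, 18 h per methods). After 24 h, MTT at 50 µg/mL for 4 h, read at 542 nm as % of control OD.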

[8] = Dark toxicity against human Hep2 cells assessed as cell survival at 5 uM incubated for 6 hrs measured after 24 hrs by MTT assay; assay type: cell-based, HEp-2; conditions: read-out: Survival; summary of the method: as §3
[9] = tested on: HaCaT; experiment: Phototoxicity against human HaCaT cells assessed as cell lethality at 3 to 250 uM incubated for 6 hrs followed by UV irradiation at 0.5 J/cm'2 measured after 24 hrs by MTT assay; assay type: cell-based
Summary of the method: (§4)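 Cultures at 60–70% confluence were loaded with the photosensitizer for 6 h in medium with 1% FBS and <0.5% DMSO. Medium was then replaced and cells were irradiated with UVA (300–400 nm, 15.9 W/m² at 10 cm), then washed and kept in complete medium for 24 h. Survival was read by MTT (50 µg/mL, 4 h, 542 nm) as % of untreated control OD.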

[10] = tested on: HeLa; experiment: Phototoxicity against human HeLa cells assessed as cell lethality at 3 to 250 uM incubated for 6 hrs followed by UV irradiation at 0.5 J/cm'2 measured after 24 hrs by MTT assay; assay type: functional; summary of the method: as §4
[11] = tested on: HeLa; experiment: Phototoxicity against human HeLa cells assessed as cell lethality at 3 to 250 uM incubated for 6 hrs followed by UV irradiation at 1 J/cm'2 measured after 24 hrs by MTT assay; assay type: functional; summary of the method: as §4
[12] = tested on: HeLa; experiment: Phototoxicity against human HeLa cells assessed as cell lethality at 3 to 250 uM incubated for 6 hrs followed by UV irradiation at 2 J/cm'2 measured after 24 hrs by MTT assay; assay type: functional; summary of the method: as §4
[13] = Phototoxicity against human Hep2 cells assessed as cell lethality at 3 to 250 uM incubated for 6 hrs followed by UV irradiation at 2 J/cm'2 measured after 24 hrs by MTT assay; assay type: functional, HEp-2; summary of the method: as §4
[14] = tested on: HaCaT; experiment: Induction of cell morphological changes in human HaCaT cells assessed as appearance of necrotic cells with loss of membrane integrity at 3 to 5 uM after 24 hrs by Hoechst 33258 staining-based phase contrast microscopy in presence of UVA light
[15] = tested on: HEp-2; experiment: Induction of cell morphological changes in human Hep2 cells assessed as cytoplasmic retraction at 3 to 5 uM after 24 hrs by Hoechst 33258 staining-based phase contrast microscopy in presence of UVA light; assay type: functional
[16] = tested on: HEp-2; experiment: Induction of cell morphological changes in human Hep2 cells assessed as cellular stretching at 3 to 5 uM after 24 hrs by Hoechst 33258 staining-based phase contrast microscopy in presence of UVA light; assay type: functional
[17] = tested on: HEp-2; experiment: Induction of cell morphological changes in human Hep2 cells assessed as cytoplasmic vacuolization at 3 to 5 uM after 24 hrs by Hoechst 33258 staining-based phase contrast microscopy in presence of UVA light; assay type: functional
[18] = tested on: HEp-2; experiment: Induction of morphological changes in human Hep2 cells assessed as nuclear retraction at LD50 after 24 hrs by Hoechst 33258 staining-based fluorescence microscopy in presence of UVA light; assay type: functional, cell-based
[19] = tested on: HaCaT; experiment: Induction of necrotic morphological changes in human HaCaT cells at LD50 after 24 hrs by Hoechst 33258 staining-based fluorescence microscopy in presence of UVA light; assay type: cell-based
[20] = tested on: HEp-2; experiment: Phototoxicity against human Hep2 cells assessed as appearance of rounded cells at LD50 after 24 hrs by acridine orange/ethidium bromide staining-based assay in presence of 0.25 to 0.5 J/cm'2 UVA light; assay type: functional, cell-based
Summary of the method: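 Cells (HaCaT, HeLa in DMEM; HEp-2 in RPMI; 10% FBS) at 60–70% confluence were incubated 6 h with 3·10^-6 M photosensitizer (DMSO stock diluted in medium with 1% FBS, final DMSO <0.5%). Medium was replaced and cells were given 0.25 J/cm² UVA (300–400 nm). 24 h later, cells were stained live with 50 µg/ml AO plus 50 µg/ml EtBr in PBS. Within 15 min, 200 cells per condition were scored as living, rounded, apoptotic or necrotic.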

[21] = Induction of microtubule disruption in human HeLa cells assessed as abnormality in chromosome distribution at LD50 after 24 hrs by immunofluorescence assay in presence of UVA light; assay type: cell-based
[22] = tested on: HeLa; experiment: Induction of cell morphological changes in human HeLa cells assessed as appearance of rounded cells at 3 to 5 uM after 24 hrs by Hoechst 33258 staining-based phase contrast microscopy in presence of UVA light; assay type: functional
[23] = tested on: HeLa; experiment: Induction of cell morphological changes in human HeLa cells assessed as cell detachment from substrate at 3 to 5 uM after 24 hrs by Hoechst 33258 staining-based phase contrast microscopy in presence of UVA light; assay type: functional
[24] = tested on: HeLa; experiment: Induction of cell morphological changes in human HeLa cells assessed as deep deformation of cell membrane at LD90 after 24 hrs by Hoechst 33258 staining-based phase contrast microscopy in presence of 1 to 2 J/Cm'2 UVA light; assay type: functional
[25] = tested on: HaCaT; experiment: Induction of cell morphological changes in human HaCaT cells assessed as deep deformation of cell membrane at LD90 after 24 hrs by Hoechst 33258 staining-based phase contrast microscopy in presence of 1 to 2 J/Cm'2 UVA light

Structure (SMILES)	Drug uptake [1]	Drug uptake [2]	Drug uptake [3]	Drug uptake [4]	Drug uptake [5]	Drug uptake [6]	viability at 6 h, 3 µM [7] [%]	viability at 6 h, 5 µM [8] [%]	mortality [9] [%]	mortality [10] [%]	mortality [11] [%]	mortality [12] [%]	mortality [13] [%]	Activity [14]	Activity [15]	Activity [16]	Activity [17]	Activity [18]	Activity [19]	Activity [20]	further results
COc1cc(C#Cc2ccc(C#CCO[C@@H]3O[C@H](CO)[C@@H](O)[C@H](O)[C@H]3O)cc2N(C)C)c(OC)cc1C#Cc1ccc(C#CCO[C@@H]2O[C@H](CO)[C@@H](O)[C@H](O)[C@H]2O)cc1N(C)C	Active	Active	Active	Active	Active	Active	96.6	95.7	> 50	>50	>50	>50	>50	Toxic	Active	Active	Active	Active	Toxic	Active	Activity [21]: Active; Activity [22]: Active; Activity [23]: Active; Activity [24]: Active; Activity [25]: Toxic
COc1cc(C#Cc2ccc(C#Cc3cc(OC)c(C#CCO[C@@H]4O[C@H](CO)[C@@H](O)[C@H](O)[C@H]4O)cc3OC)c(N(C)C)c2)c(OC)cc1C#CCO[C@@H]1O[C@H](CO)[C@@H](O)[C@H](O)[C@H]1O	Active	Active	Active	Active	Active	Active	96.4	96.3	> 50	>50	>50	>50	>50	Toxic	Active	Active	Active	Active	Toxic	Active	Activity [21]: Active; Activity [22]: Active; Activity [23]: Active; Activity [24]: Active; Activity [25]: Toxic
